ChEMBL document CHEMBL1124386, “Selective thyromimetics. Cardiac-sparing thyroid hormone analogues containing 3'-arylmethyl substituents” (J Med Chem, 1989)
Converted amounts (≈) assume the structure as drawn. The source made the active and inactive calls. The calls are words filed in the database; no cut-off is given here.

Key:
[1] = biological target: T1, Thyroid hormone receptor beta (Rattus norvegicus) (UniProt P18113); assay: Binding affinity to the receptor was determined in nuclei of liver In vivo 1 hour after intravenous administration relative to T3; assay type: organism-based
T1 sequence (whole entry): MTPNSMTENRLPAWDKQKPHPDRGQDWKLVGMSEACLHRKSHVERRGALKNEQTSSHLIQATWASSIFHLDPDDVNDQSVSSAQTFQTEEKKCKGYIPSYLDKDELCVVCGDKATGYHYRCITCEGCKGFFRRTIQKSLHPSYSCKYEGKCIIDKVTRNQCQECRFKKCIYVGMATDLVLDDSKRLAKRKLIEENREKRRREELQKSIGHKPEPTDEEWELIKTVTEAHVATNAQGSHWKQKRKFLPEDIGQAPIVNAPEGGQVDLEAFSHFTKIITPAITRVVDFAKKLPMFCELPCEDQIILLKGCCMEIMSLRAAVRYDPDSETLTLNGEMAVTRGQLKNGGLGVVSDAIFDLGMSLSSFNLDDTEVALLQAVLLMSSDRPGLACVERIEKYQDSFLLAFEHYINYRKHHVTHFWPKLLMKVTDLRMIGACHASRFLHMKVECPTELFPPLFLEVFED

[2] = Binding affinity to the thyroid hormone receptor was determined in vitro in isolated nuclei of rat liver relative to 3,5,3' triiodothyronine; assay type: tissue-based
[3] = Selectivity, ratio between relative ID50 in liver and heart
Outline: (§1)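 Liver/heart selectivity in rats, calculated as (relative ID50)liver divided by (relative ID50)heart, from in vivo nuclear binding 1 h after intravenous dosing.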

[4] = biological target: T1, Thyroid hormone receptor beta (Rattus norvegicus); assay: Binding affinity to the receptor was determined in nuclei of heart in vivo 1 hour after intravenous administration relative to 3,5,3' triiodothyronine receptor
Rattus norvegicus [5] = assay: Potency for induction of GPDH was measured 48 hr after single intramuscular injection relative to T3 in lheart; LM=low maximal response after 2 daily doses of 50 mg/kg; assay type: functional, organism-based; design: dose 50 mg/kg; conditions: filed as partial agonist
Rattus norvegicus [6] = assay: Potency for induction of GPDH (mitochondrial cytochrome C 3-phosphoglycerate oxidoreductase) was measured 48 hr after single im injection relative to T3 in liver; LM=low maximal response after 2 daily doses of 50 mg/kg; assay type: functional, organism-based; design: dose 50 mg/kg; conditions: filed as partial agonist
Rattus norvegicus [7] = assay: Potency for induction of GPDH (mitochondrial cytochrome C3-phosphoglycerate oxidoreductase) was measured 48 hr after single im injection relative to T3 in heart; I=inactive after 2 daily doses of 50 mg/kg; assay type: functional, organism-based; design: dose 50 mg/kg
Rattus norvegicus [8] = assay: In vivo binding affinity for 3,5,3'' triiodothyronine receptor of heart nuclei 1 hr after intravenous administration; assay type: organism-based
[9] = system: Thyroid hormone receptor (Rattus norvegicus); assay: Binding affinity to thyroid hormone receptor, relative to 3,5,3' triiodothyronine receptor, in isolated nuclei of heart
Rattus norvegicus [10] = assay: In vivo binding affinity for 3,5,3' triiodothyronine receptor of liver nuclei 1 hour after intravenous administration; assay type: organism-based
Rattus norvegicus [11] = species on record: Rattus norvegicus; assay: Selectivity ratio of ID50 in liver and heart; outline: as §1
Rattus norvegicus [12] = assay: Potency for induction of GPDH (mitochondrial cytochrome C3-phosphoglycerate oxidoreductase) was measured 48 hours after single intramuscular injection relative to T3 in heart; assay type: functional
[13] = biological target: T1, Thyroid hormone receptor beta (Rattus norvegicus); assay: In vitro binding affinity to the receptor was determined in isolated nuclei of heart relative to T3
[14] = biological target: T1, Thyroid hormone receptor beta (Rattus norvegicus); assay: Binding affinity to the receptor was determined in vitro in isolated nuclei of rat liver relative to T3; assay type: tissue-based
[15] = biological target: T1, Thyroid hormone receptor beta (Rattus norvegicus); assay: Binding affinity to the receptor was determined in nuclei of heart in vivo 1 hour after intravenous administration relative to T3; assay type: organism-based
Rattus norvegicus [16] = assay: Potency for induction of GPDH (mitochondrial cytochrome C3-phosphoglycerate oxidoreductase) was measured 48 hours after single intramuscular injection relative to T3 in liver; assay type: functional
Rattus norvegicus [17] = assay: Percent increase in oxygen consumption after seven daily doses of test compound given intramuscularly, with concentration of compound at 3.3 mg/kg; assay type: functional; conditions: route intramuscular
Outline: (§2)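 Euthyroid rats given seven daily doses, intramuscular or oral, by line; whole-body oxygen consumption measured as percent increase in metabolic rate.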

Rattus norvegicus [18] = assay: Percent increase in oxygen consumption after seven daily doses of test compound given perorally, with concentration of compound at 0.1 mg/kg; assay type: functional; conditions: dose 10 mg/kg; route oral; in the assay text read “10 mg/kg” for “0.1 mg/kg”; outline: as §2
[19] = biological target: T1, Thyroid hormone receptor beta (Rattus norvegicus); assay: Selectivity, ratio of relative ID50 in liver and heart; outline: as §1
[20] = biological target: T1, Thyroid hormone receptor beta (Rattus norvegicus); assay: Binding affinity to the receptor was determined in nuclei of liver In vivo 1 hour after intravenous administration relative to 3,5,3' triiodothyronine receptor; assay type: organism-based
Rattus norvegicus [21] = assay: Potency for induction of GPDH (mitochondrial cytochrome C3-phosphoglycerate oxidoreductase) was measured 48 hours after single intramuscular injection relative to T3 in liver; LM is low maximal response after 2 daily doses of 50 mg/kg; assay type: functional
[22] = biological target: T1, Thyroid hormone receptor beta (Rattus norvegicus); assay: Binding affinity to the receptor was determined in isolated nuclei of heart in vitro relative to 3,5,3' triiodothyronine receptor
Rattus norvegicus [23] = assay: Potency for induction of GPDH (mitochondrial cytochrome C 3-phosphoglycerate oxidoreductase) was measured 48 hr after single im injection relative to T3 in heart; LM=low maximal response after 2 daily doses of 50 mg/kg; assay type: functional, organism-based; design: dose 50 mg/kg; conditions: filed as partial agonist
[24] = biological target: T1, Thyroid hormone receptor beta (Rattus norvegicus); assay: Binding affinity to the receptor was determined in vivo in rat liver nuclei 1 h after intravenous administration relative to 3,5,3' triiodothyronine receptor
Rattus norvegicus [25] = assay: Potency for induction of GPDH (mitochondrial cytochrome C3-phosphoglycerate oxidoreductase) was measured 48 hr after single im injection relative to T3 in liver; I=inactive after 2 daily doses of 50 mg/kg; assay type: functional, organism-based; design: dose 50 mg/kg
Rattus norvegicus [26] = assay: Percent increase in oxygen consumption after seven daily doses of test compound given perorally; I is inactive after 2 daily doses of 50 mg/kg; assay type: functional, organism-based; design: dose 50 mg/kg; outline: as §2
[27] = Aqueous solubility at 37 degree Celsius at pH 7.38; assay type: physicochemical
Outline: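 Solubility in aqueous medium at 37 °C, pH 7.38; given in units of ×10^5 mol/L.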

[28] = Partition coefficient at 25 degree Celsius in octanol/aqueous buffer at pH 6.02; assay type: physicochemical
Rattus norvegicus [29] = assay: Percent increase in oxygen consumption after seven daily doses of test compound given perorally, with concentration of compound at 5 mg/kg; assay type: functional; conditions: route oral; outline: as §2

Row | SMILES | Relative IC50 [2] | Ratio [3] | Relative IC50 [9] | Ratio (Rattus norvegicus [11]) | Relative ED50 (Rattus norvegicus [6]) | Relative ED50 (Rattus norvegicus [7]) | Relative ID50 (Rattus norvegicus [8]) | Relative ID50 (Rattus norvegicus [10]) | Relative ED50 (Rattus norvegicus [16]) | other results
1 | N[C@@H](Cc1cc(I)c(Oc2ccc(O)c(Cc3ccccc3O)c2)c(I)c1)C(=O)O | 0.81 | 1 |  |  | Partial agonist |  |  |  |  | Relative ID50 [1]: 0.024; Relative ID50 [4]: 0.024; Relative ED50 (Rattus norvegicus [5]): Partial agonist
2 | O=C(O)CCc1cc(Br)c(Oc2ccc(O)c(Cc3ccc(O)nc3)c2)c(Br)c1 |  |  |  |  |  |  |  |  | 2 | Relative ED50 (Rattus norvegicus [12]): 0.04; Relative IC50 [13]: 33.2; Relative IC50 [14]: 31.6; Relative ID50 [15]: 4.2
3 | N[C@@H](Cc1cc(I)c(Oc2ccc(O)c(Cc3ccccc3)c2)c(I)c1)C(=O)O | 15 | 17 |  |  |  |  |  |  | 2.2 | Relative ED50 (Rattus norvegicus [12]): 0.5; Relative ID50 [1]: 5.1; Relative ID50 [4]: 0.3
4 | Nc1ccc(Cc2cc(Oc3c(I)cc(C[C@H](N)C(=O)O)cc3I)ccc2O)cc1 | 0.63 |  | 1.1 | 9.13 |  | inactive | 0.023 | 0.21 |  | Relative ED50 (Rattus norvegicus [25]): inactive
5 | N[C@@H](Cc1cc(I)c(Oc2ccc(O)c(Cc3ccc([N+](=O)[O-])cc3)c2)c(I)c1)C(=O)O | 20 |  | 64 | 13.8 | Partial agonist |  | 0.71 | 9.8 |  | Relative ED50 (Rattus norvegicus [12]): 0.9
6 | N[C@@H](Cc1cc(I)c(Oc2ccc(O)c(Cc3ccncc3)c2)c(I)c1)C(=O)O | 8.5 |  | 15 | 4.38 | Partial agonist |  | 1.6 | 7 |  | Relative ED50 (Rattus norvegicus [23]): Partial agonist
7 | N[C@@H](Cc1cc(I)c(Oc2ccc(O)c(Cc3ccccn3)c2)c(I)c1)C(=O)O | 0.96 |  | 3.5 | 4.44 |  |  | 0.54 | 2.4 |  | Relative ED50 (Rattus norvegicus [23]): Partial agonist
8 | N[C@@H](Cc1cc(I)c(Oc2ccc(O)c(Cn3ccc(=O)cc3)c2)c(I)c1)C(=O)O | 0.25 |  | 0.4 | 208 |  | inactive | 0.013 | 2.7 | 1.4 | 
9 | N#Cc1ccc(Cc2cc(Oc3c(I)cc(C[C@H](N)C(=O)O)cc3I)ccc2O)cc1 | 13 | 27.7 |  |  | Partial agonist | inactive |  |  |  | Relative ID50 [1]: 6.1; Relative ID50 [4]: 0.22

The next lines start with results.

Row | Relative IC50 [2] | Ratio [3] | Relative IC50 [9] | Ratio (Rattus norvegicus [11]) | SMILES | Relative ED50 (Rattus norvegicus [6]) | Relative ED50 (Rattus norvegicus [7]) | Relative ID50 (Rattus norvegicus [8]) | Relative ID50 (Rattus norvegicus [10]) | Relative ED50 (Rattus norvegicus [16]) | other results
10 | 0.76 | 74.1 |  |  | Cn1cc(Cc2cc(Oc3c(I)cc(C[C@H](N)C(=O)O)cc3I)ccc2O)ccc1=O | Partial agonist | inactive |  |  |  | 
11 | 5.9 |  | 15 | 1 | N[C@@H](Cc1cc(I)c(Oc2ccc(O)c(Cc3ccc(O)c(Cl)c3)c2)c(I)c1)C(=O)O | Partial agonist | inactive | 0.07 | 0.07 |  | 
12 | 31 |  | 31 | 1.62 | N[C@@H](Cc1cc(I)c(Oc2ccc(O)c(Cc3ccc(O)c(F)c3)c2)c(I)c1)C(=O)O | Partial agonist | inactive | 0.37 | 0.6 |  | 
13 | 2 |  | 4 | 95 | N[C@@H](Cc1cc(I)c(Oc2ccc(O)c(Cc3ccc(O)nn3)c2)c(I)c1)C(=O)O |  |  | 0.4 | 38 | 2.4 | Relative ED50 (Rattus norvegicus [12]): <0.1; Increase (Rattus norvegicus [17]): 19%; Increase (Rattus norvegicus [18]): 20%
14 | 7.4 |  | 9.7 | 3.5 | Cc1cc(Cc2cc(Oc3c(I)cc(C[C@H](N)C(=O)O)cc3I)ccc2O)ccc1O | Partial agonist | inactive | 0.1 | 0.35 |  | 
15 | 60 |  |  |  | N[C@@H](Cc1cc(I)c(Oc2ccc(O)c(Cc3ccc(F)cc3)c2)c(I)c1)C(=O)O |  |  |  |  |  | Ratio [19]: 11.4; Relative ED50 (Rattus norvegicus [12]): 3.7; Relative ID50 [4]: 8.6; Relative ID50 [20]: 98; Relative ED50 (Rattus norvegicus [21]): 5.7; Relative IC50 [22]: 43
16 | 0.67 |  | 4.4 | 1 | CC(C)c1cc(Cc2cc(Oc3c(I)cc(C[C@H](N)C(=O)O)cc3I)ccc2O)ccc1O | Partial agonist |  | 0.11 | 0.11 |  | Relative ED50 (Rattus norvegicus [23]): Partial agonist
17 |  | 45.2 |  |  | N[C@@H](Cc1cc(I)c(Oc2ccc(O)c(Cc3cnc(O)nc3)c2)c(I)c1)C(=O)O |  | inactive |  |  |  | Relative IC50 [13]: 0.58; Relative ID50 [24]: 0.28; Relative ED50 (Rattus norvegicus [25]): inactive; Relative IC50 [14]: 0.15
18 | 20 |  | 15 | 12.4 | N[C@@H](Cc1cc(I)c(Oc2ccc(O)c(Cc3ccc(O)cn3)c2)c(I)c1)C(=O)O |  |  | 2.5 | 31 | 1.7 | Relative ED50 (Rattus norvegicus [23]): Partial agonist
19 | 17 | 27.1 |  |  | N[C@@H](Cc1cc(I)c(Oc2ccc(O)c(Cc3ccc(O)cc3)c2)c(I)c1)C(=O)O |  |  |  |  |  | Relative ED50 (Rattus norvegicus [12]): <0.1; Relative ID50 [1]: 19; Relative ED50 (Rattus norvegicus [21]): 2.2
20 | 1.1 |  | 1.9 |  | N[C@H](Cc1cc(I)c(Oc2ccc(O)c(Cc3ccc(O)nc3)c2)c(I)c1)C(=O)O |  | inactive |  |  | 1 | % increase O2 consumption (Rattus norvegicus [26]): inactive
21 | 0.49 |  | 0.53 |  | N[C@@H](Cc1cc(Cl)c(Oc2ccc(O)c(Cc3ccc(O)nc3)c2)c(Cl)c1)C(=O)O |  |  | 0.5 | 13 | 1.2 | Relative ED50 (Rattus norvegicus [23]): Partial agonist; solubility [27]: 100 µM (≈ 44.9 µg/mL); logD [28]: 0.6; Increase (Rattus norvegicus [17]): 26%; Increase (Rattus norvegicus [29]): 31%
22 |  | 20 |  |  | N[C@@H](Cc1cc(I)c(Oc2ccc(O)c(Cc3ccnc(O)c3)c2)c(I)c1)C(=O)O | Partial agonist | inactive |  |  |  | Relative ID50 [24]: 0.07; Relative IC50 [14]: 0.042
23 | 0.028 |  |  |  | Cc1cc(O)c(Cc2ccc(O)nc2)cc1Oc1c(I)cc(C[C@H](N)C(=O)O)cc1I |  |  |  |  |  | 
